# Assay results published in ChEMBL document CHEMBL2169769, “Synthesis and biological characterization of protease-activated prodrugs of doxazolidine” (J Med Chem, 2012).
# pIC50: −log10 of the molar value.
# How the values were obtained:
# MIA PaCa-2 [1] = assay: Cytotoxicity against human MIAPaCa2 cells incubated for 24 hrs measured after 5 days in presence of 0.2 U plasmin; format: functional, cell-based
# Procedure, shortened: (§1)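 Cells seeded 1000/well, adhered overnight, then serum-free medium with or without plasmin, trypsin, cathepsin B or papain (0.2 U/well), aprotinin (5 µM) or protease inhibitor cocktail (1X). Prodrug 2000–1 nM final, 24 h; then complete medium up to 5 days or control 80% confluence. Formalin fixed, crystal violet, A582; % of control fit to variable-slope sigmoid for IC50.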
# [2] = biological target: Cathepsin B (Homo sapiens) (UniProt P07858); assay: Activity of human cathepsin B assessed as enzyme catalytic efficiency for compound hydrolysis at 50 uM at pH 6.5 in PBS buffer containing 10 mM N-acetylcysteine by RP-HPLC
# Procedure, shortened: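 Michaelis-Menten kinetics, substrate 10–400 µM at 37 °C. Plasmin: 0.2 U, PBS pH 7.4, 4 min. Cathepsin B: 0.08 U, PBS-NAC pH 6.5, 20 min. Quenched with equal volume ethanol, −20 °C ≥2 h, centrifuged, supernatant RP-HPLC at 480 nm. Rates (µM/min) fit by non-linear least squares; triplicates.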
# MCF7 [3] = assay: Cytotoxicity against human MCF7 cells incubated for 24 hrs measured after 5 days in presence of complete protease inhibitor cocktail; format: functional, cell-based; procedure, shortened: as §1
# [4] = Prodrug conversion assessed as release dozax at 50 uM at pH 7.4 in PBS buffer in presence of human plasmin after 2 hrs by RP-HPLC; format: ADME; conditions: pH 7.4, 2 h
# Procedure, shortened: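 50 µM prodrug with 1.2 µg/mL human plasmin in PBS pH 7.4 at 37 °C. Samples taken over time, ethanol-quenched, analysed by RP-HPLC at 480 nm for prodrug and dox; repeated runs fit to single-exponential association model.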
# MIA PaCa-2 [5] = assay: Cytotoxicity against human MIAPaCa2 cells incubated for 24 hrs measured after 5 days in presence of 0.2 U cathepsin B; format: functional, cell-based; procedure, shortened: as §1
# HEK-293T = assay: Cytotoxicity against human HEK293T cells incubated for 24 hrs measured after 5 days in presence of 0.2 U human plasmin; format: cell-based; procedure, shortened: as §1
# [6] = Cytotoxicity against human L3.3 cells incubated for 24 hrs measured after 5 day; format: functional, cell-based; procedure, shortened: as §1
# [7] = Cytotoxicity against human L3.5.cells incubated for 24 hrs measured after 5 days in presence of 0.2 U human plasmin; format: functional, cell-based; procedure, shortened: as §1
# [8] = Cytotoxicity against human L3.3 cells incubated for 24 hrs measured after 5 days in presence of 0.2 U human plasmin; format: functional, cell-based; procedure, shortened: as §1
# MCF7 [9] = assay: Cytotoxicity against human MCF7 cells incubated for 24 hrs measured after 5 days in presence of 0.2 U cathepsin B; format: functional, cell-based; procedure, shortened: as §1
# MCF7 [10] = assay: Drug uptake in human MCF7 cells increase in compound uptake-induced anthracycline fluorescence in presence of plasmin at 0.5 uM after 4 to 5 hrs by flow cytometry relative to untreated control; format: ADME, cell-based; conditions: mcf7, 0.5 µM
# Procedure, shortened: (§2)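 MCF-7 or MiaPaCa-2 plated 250,000/well, adhered overnight, switched to serum-free medium with 0.5 µM prodrug alone or plus 0.2 U human plasmin (final) for up to 5 h. Trypsinised cells read by flow cytometry (FL3) for anthracycline fluorescence; mean values expressed as fold over untreated cells.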
# MIA PaCa-2 [11] = assay: Drug uptake in human MIAPaCa2 cells increase in compound uptake-induced anthracycline fluorescence in presence of plasmin at 0.5 uM after 4 to 5 hrs by flow cytometry relative to untreated control; format: ADME, cell-based; conditions: mia paca-2, 0.5 µM; procedure, shortened: as §2
# MIA PaCa-2 [12] = assay: Cytotoxicity against human MIAPaCa2 cells incubated for 24 hrs measured after 5 days in presence of 0.2 U papain; format: functional, cell-based; procedure, shortened: as §1
# MIA PaCa-2 [13] = assay: Drug uptake in human MIAPaCa2 cells increase in compound uptake-induced anthracycline fluorescence in absence of plasmin at 0.5 uM up to 5 hrs by flow cytometry relative to untreated control; format: ADME, cell-based; conditions: mia paca-2, 5 h; procedure, shortened: as §2
# [14] = biological target: Cathepsin B (Homo sapiens) (UniProt P07858); assay: Activity of human cathepsin B assessed as compound hydrolysis measuring enzyme specific activity at 50 uM at pH 6.5 in PBS buffer containing 10 mM N-acetylcysteine by RP-HPLC
# Procedure, shortened: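 Specific activity from hydrolysis time courses at 37 °C with 50 µM substrate. Plasmin in PBS pH 7.4; cathepsin B diluted two-fold in PBS-NAC, reacted in PBS-NAC (10 mM N-acetylcysteine) pH 6.5. Ethanol-quenched aliquots, protein precipitated at −20 °C, RP-HPLC at 480 nm tracking dox release. Linear least-squares slope used; 1 U = 1 µM substrate hydrolysed per min.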
# SHP77 = assay: Cytotoxicity against doxorubicin-resistant human SHP77 cells incubated for 24 hrs measured after 5 days in presence of 0.2 U human plasmin; format: functional, cell-based; procedure, shortened: as §1
# [15] = Cytotoxicity against doxorubicin-resistant human NCI-ADR-RES cells incubated for 24 hrs measured after 5 day; format: functional, cell-based; procedure, shortened: as §1
# MCF7 [16] = assay: Cytotoxicity against human MCF7 cells incubated for 24 hrs measured after 5 days in presence of 0.2 U plasmin; format: functional, cell-based; procedure, shortened: as §1
# MCF7 [17] = assay: Cytotoxicity against human MCF7 cells incubated for 24 hrs measured after 5 days; format: functional, cell-based; procedure, shortened: as §1
# Bos taurus = organism: Bos taurus; assay: Activity of bovine trypsin assessed as enzyme specific activity for compound hydrolysis
# Procedure, shortened: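 50 µM prodrug incubated at 37 °C with enzyme: trypsin in PBS; papain diluted two-fold in PBS-NAC (PBS + 10 mM N-acetylcysteine), reacted in PBS-NAC pH 6.5. Aliquots quenched in equal volume ethanol, −20 °C ≥2 h, centrifuged; supernatant RP-HPLC at 480 nm for substrate loss and dox gain. Slope of linear fit gives activity; 1 U = 1 µM prodrug hydrolysed per min.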
# MCF7 [18] = assay: Drug uptake in human MCF7 cells increase in compound uptake-induced anthracycline fluorescence in absence of plasmin at 0.5 uM up to 5 hrs by flow cytometry relative to untreated control; format: ADME, cell-based; conditions: mcf7, 5 h; procedure, shortened: as §2
# [19] = Cytotoxicity against human L3.6PL cells incubated for 24 hrs measured after 5 day; format: functional, cell-based; procedure, shortened: as §1
# BXPC-3 [20] = assay: Cytotoxicity against human BxPC3 cells incubated for 24 hrs measured after 5 days; format: functional, cell-based; procedure, shortened: as §1
# BXPC-3 [21] = assay: Cytotoxicity against human BxPC3 cells incubated for 24 hrs measured after 5 days in presence of 0.2 U human plasmin; format: functional, cell-based; procedure, shortened: as §1
# Homo sapiens = organism: Homo sapiens; assay: Selectivity ratio of Kcat of human plasmin to Kcat of human cathepsin B
# Procedure, shortened: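 Michaelis–Menten kinetics with human enzymes and substrate at 10–400 µM, 37 °C. Plasmin: 0.2 U in PBS pH 7.4 for 4 min. Cathepsin B: 0.08 U in PBS with 10 mM N-acetylcysteine, pH 6.5, for 20 min. Quenched with ethanol, held at −20 °C ≥2 h, centrifuged. Dox release read by RP-HPLC at 480 nm. Rates (µM/min) fit by non-linear least squares; triplicate.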
smiles,measurement,setting,value
COc1cccc2c1C(=O)c1c(O)c3c(c(O)c1C2=O)C[C@@](O)(C(=O)CO)C[C@@H]3O[C@H]1C[C@H]2[C@H](OCN2C(=O)OCc2ccc(NC(=O)[C@H](CCCCN)NC(=O)[C@H](Cc3ccccc3)NC(=O)[C@@H](C)NC(=O)CNC(C)=O)cc2)[C@H](C)O1.O=P(O)(O)O,pIC50,MIA PaCa-2 [1],7.63
same,Activity,[2],4.59 ×10³ /M/s
same,pIC50,MCF7 [3],6.60
same,Drug metabolism,[4],Active
same,pIC50,MIA PaCa-2 [5],6.80
same,pIC50,HEK-293T,8.52
same,pIC50,[6],6.60
same,pIC50,[7],8.58
same,pIC50,[8],8.40
same,pIC50,MCF7 [9],6.92
same,fold change (FC),MCF7 [10],7
same,fold change (FC),MIA PaCa-2 [11],7
same,pIC50,MIA PaCa-2 [12],7.16
same,fold change (FC),MIA PaCa-2 [13],2
same,Activity,[14],1040 U/mg
same,pIC50,SHP77,7.53
same,pIC50,[15],6.04
same,pIC50,MCF7 [16],7.57
same,pIC50,MCF7 [17],6.70
same,Activity,Bos taurus,4340 U/mg
same,fold change (FC),MCF7 [18],2
same,pIC50,[19],6.50
same,pIC50,BXPC-3 [20],6.00
same,pIC50,BXPC-3 [21],7.40
same,Ratio,Homo sapiens,5
